Screening results (PubChem)
An excerpt weighted towards active compounds, which were near 2% of everything screened.
PP5 primary – PP5 phosphatase inhibitors, primary screen, biochemical, fluorescence; 320,000 tested, 0.18% active; Serine/threonine-protein phosphatase 5 (Homo sapiens), P53041; inhibition, % at 6.7 µM; purified PP5c, OMFP substrate fluorescence;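 active = inhibition above the campaign's mean inhibition across all tested compounds plus 3 SD, cut at about 9.5% in these data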
Apaf-1 inh – inhibitors of human Apaf-1 apoptosome, primary screen, biochemical, DEVD-Rh110 fluorescence, uHTS | reconstituted apoptosome caspase-3 activity | inhibition, % at 20 µM | 330,000 tested, 0.71% active | AID 489030, 2010; active = inhibition of at least 40% at 20 µM
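Material: reconstituted apoptosome with Apaf-1, cytochrome c, caspase-9, procaspase-3, dATP; medium: pH 7.5 Hepes buffer with CHAPS, BSA, DTT; also added: cytochrome c and DEVD-Rh110 substrate; timing: 30 min plus 50 min, RT; signal: Rh110 fluorescence intensity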
PAD4 FP inh – human PAD4 inhibitors, primary screen, biochemical, fluorescence polarization, 1536-well format | Protein-arginine deiminase type-4 (Homo sapiens), Q9UM07 | recombinant PAD4, RCA probe fluorescence polarization | inhibition, % at 6.36 µM | 330,000 tested, 0.41% active;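 active = percent inhibition above a cutoff equal to the mean of all tested compounds plus 3 SD, cut at about 15% in these data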
CTSL1 counter – Fasciola hepatica cathepsin L1 inhibitors, primary screen, counter-screen for PFM18AAP inhibitor project, biochemical, QFRET, fluorogenic peptide substrate; recombinant F. hepatica cathepsin L1, Z-Leu-Arg-MCA fluorescence; inhibition, % at 5.96 µM; 300,000 tested, 0.49% active;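 active = inhibition above the mean of all tested compounds plus 3 SD, set per screening campaign, cut at about 17% in these data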
GSTO1 counter – inhibitors of recombinant GSTO1, primary screen, counter-screen for RBBP9 inhibitor project, biochemical, fluorescence polarization; AID 1974, 2009; inhibition, % at 5.96 µM; 300,000 tested, 1.1% active; activity-based probe fluorescence polarization; Glutathione S-transferase omega-1 (Homo sapiens), P78417;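 active = inhibition above the campaign mean inhibition plus 3 SD, cut at about 35% in these data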
UCH37 inh – inhibitors of human UCH37 deubiquitinase, primary screen, biochemical, Ub-AMC cleavage, fluorescence. inhibition, % (test concentration not listed). purified proteasome/UCH37. Ubiquitin carboxyl-terminal hydrolase isozyme L5 (Homo sapiens), Q9Y5K5. 330,000 tested, 0.33% active;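 active = mean inhibition over replicate wells above about 20%, limit read from the data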
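Test system – human UCH37 enzyme supplied as purified proteasome complex · Incubation – 30 min preincubation with enzyme, 25 min cleavage at room temperature · Detection – AMC fluorescence from Ub-AMC cleavage, excitation 355 nm, emission 460 nm · Benchmarks – no-proteasome wells (full inhibition) and compound-free wells (no inhibition)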
Large screens that a line does not name were inactive.

CCCCNC(=S)NN=Cc1ccc(C)s1	none (no result: PP5 primary, Apaf-1 inh, PAD4 FP inh, CTSL1 counter, GSTO1 counter)
C=C[C@]1(C)C=C2CCC3[C@](C)(CCC[C@@]3(C)C(=O)O)C2CC1 (some centres not stated)	none (no result: UCH37 inh)
O=C(NN=Cc1ccc([N+](=O)[O-])cc1)c1ccc(COc2ccccc2-c2ccccc2)cc1	none (no result: PP5 primary, Apaf-1 inh, PAD4 FP inh, CTSL1 counter, GSTO1 counter)
ON=Cc1ccn(-c2ccc(Br)cc2)c1	none (no result: PP5 primary, Apaf-1 inh, PAD4 FP inh, CTSL1 counter, GSTO1 counter)
O=[N+]([O-])c1ccc(N=Nc2c(Cl)cc(O)cc2Cl)cc1	PAD4 FP inh 15.7, GSTO1 counter 56.5 (no result: Apaf-1 inh)
CCCCN(CCCC)CCn1cnc2c([nH]c3ccc(OC)cc32)c1=O	CTSL1 counter 106.7
O=C1COc2ccc(C(=O)COC(=O)CNC(=O)C3CCCCC3)cc2N1	CTSL1 counter 31
Cc1ccccc1NC(=O)NC1(C(=O)NCCCN2CCOCC2)CCCCC1	UCH37 inh 35
CCCCc1nc(N2CCN(C(=O)c3ccco3)CC2)c(C#N)c2c1CCCC2	Apaf-1 inh 42
CC(=O)Nc1ccccc1NC(=O)CC(C)=NNC(=O)C1CCCCC1	none (no result: PP5 primary, Apaf-1 inh, PAD4 FP inh, CTSL1 counter, GSTO1 counter)
CC1CCC(=NNc2ccccc2)C(=O)N1 (configuration not stated)	none (no result: PP5 primary, Apaf-1 inh, PAD4 FP inh, CTSL1 counter, GSTO1 counter)
Oc1ccc(N=C/C=C/c2ccc(Br)cc2)cc1-c1nc2ccccc2s1	GSTO1 counter 36.3 (no result: UCH37 inh)
CCc1ccc(N2C(=O)CC(NNc3nc4ccccc4s3)C2=O)cc1 (configuration not stated)	GSTO1 counter 37.6 (no result: UCH37 inh)
Cc1cc(/C=C\c2ccc3cc(N(C)C)ccc3[n+]2C)c(C)n1-c1ccccc1	Apaf-1 inh 43
CCCn1c(=N)n(CC(=O)c2ccc([N+](=O)[O-])cc2)c2ccccc21	CTSL1 counter 18
O=C(O)c1ccc(CSc2nnc(COc3ccc(Cl)cc3Cl)o2)cc1	CTSL1 counter 39.9
CCN(CC)c1ccc(C=NNC(=O)Cc2cccs2)c(O)c1	none (no result: PP5 primary, Apaf-1 inh, PAD4 FP inh, CTSL1 counter, GSTO1 counter)
CC(=O)CS(=O)(=O)c1ccc(Oc2ccc(S(=O)(=O)CC(C)=O)cc2)cc1	CTSL1 counter 24
CCN1CCN(Cc2ccc(NC(=O)c3cc(NC(=O)c4cc5cccc(OC)c5o4)cc(OC)c3)cc2C(F)(F)F)CC1	Apaf-1 inh 63.1
N#C/C(C(=O)Nc1ccc(Cl)cc1)=C(/S)Nc1ccccc1	GSTO1 counter 52 (no result: UCH37 inh)
COc1ccc(C2CC(=O)Oc3c(C(CCN4CCCCC4)c4ccc(N(C)C)cc4)c(OC)cc(OC)c32)cc1 (configuration not stated)	none
Cc1oc(-c2cccc(Cl)c2)nc1CS(=O)(=O)CC(=O)NCCN1CCOCC1	none
CN(C)S(=O)(=O)c1cccc(-n2sc3ccccc3c2=O)c1	PAD4 FP inh 26.7
Cc1ccc(S(=O)(=O)N2CCC(C(=O)NN=Cc3ccccc3[N+](=O)[O-])CC2)cc1	none (no result: PP5 primary, Apaf-1 inh, PAD4 FP inh, CTSL1 counter, GSTO1 counter)
CSc1ccc(S(=O)(=O)N2CCC(C(=O)N3CCc4ccccc4C3)CC2)cc1	CTSL1 counter 19
CC(=O)N1c2ccc(Cl)cc2C2C=CCC2C1c1cccc2ccccc12 (configuration not stated)	UCH37 inh 47.9 (no result: Apaf-1 inh)
O=C(NN=Cc1ccc(Cl)c([N+](=O)[O-])c1)c1ccc2nc[nH]c2c1	none (no result: PP5 primary, Apaf-1 inh, PAD4 FP inh, CTSL1 counter, GSTO1 counter)
NS(=O)(=O)c1ccc(CCNC(=O)c2ccc(Cl)s2)cc1	none
COC(=O)c1c(NC(=O)COc2ccc(Cl)cc2)sc2c1CC(C)(C)NC2(C)C	Apaf-1 inh 61
CC(C)c1nc(N2CCN(C(=O)c3ccco3)CC2)c(C#N)c2c1COC(C)(C)C2	none
Cc1ccc(Nc2c(-c3ccccn3)nc3ccc(C)cn23)cc1	CTSL1 counter 19
c1ccc(-c2cc3c(nn2)CCc2nonc2-3)cc1	none
C#CCOCCOCCOCCNc1nc(N2CCOCC2)nc(N2CCN(C(=O)[C@H](Cc3cc4ccccc4[nH]3)n3cc([C@@H](N)Cc4ccc(O)cc4)nn3)CC2)n1	UCH37 inh 23
O=C(O)C1C2CCC(O2)C1C(=O)Nc1ccccc1Br (configuration not stated)	PP5 primary 68
CCOC(=O)/C=C/C(=O)Nc1cccc([N+](=O)[O-])c1	CTSL1 counter 18
CON=C1CCCc2c(C(=O)NN)sc(SC)c21	none (no result: PP5 primary, Apaf-1 inh, PAD4 FP inh, CTSL1 counter, GSTO1 counter)
COc1cc(C=Nn2cnnc2)ccc1OC(=O)c1ccncc1	none (no result: PP5 primary, Apaf-1 inh, PAD4 FP inh, CTSL1 counter, GSTO1 counter)
CCOc1ccc(C2CC(c3cccc(C)c3)n3ncnc3N2)cc1 (configuration not stated)	none
Cc1ccc(C(=O)NCCN2C3=NC[C@H](C(C)C)N3C[C@H]2Cc2ccc(O)cc2)cc1Br	none
CNC(=O)N(O)C1N(N=Cc2cc(Br)ccc2O)C(=S)SC1(C)C (configuration not stated)	none (no result: PP5 primary, Apaf-1 inh, PAD4 FP inh, CTSL1 counter, GSTO1 counter)
COc1ccccc1NC(=O)Cn1c(=O)sc2ccccc21	none
Clc1ccc(C=NN2CCCCCC2)cc1Cl	none (no result: PP5 primary, Apaf-1 inh, PAD4 FP inh, CTSL1 counter, GSTO1 counter)
Cc1cc(C)cc(N=Cc2ccc([N+](=O)[O-])s2)c1	GSTO1 counter 36
O=C(COC(=O)CC1CCCC1)Nc1ccc(Cl)cn1	none (no result: CTSL1 counter, GSTO1 counter)
Cc1ccc(-c2cnn(-c3ccccc3)c2N)cc1	none
O=C(NN=C/C=C/c1ccccc1)c1cc2c(ccc3ccccc32)o1	none (no result: PP5 primary, Apaf-1 inh, PAD4 FP inh, CTSL1 counter, GSTO1 counter)
COc1ccc(OC)c(C=NNC(=O)c2ccc(=O)n(C)c2)c1	none (no result: PP5 primary, Apaf-1 inh, PAD4 FP inh, CTSL1 counter, GSTO1 counter)
C/C=C(\C)C(=O)NCCN1C2=NC[C@@H](Cc3ccccc3)N2C[C@H]1Cc1ccc(O)cc1	none
O=C(/C=C/c1ccco1)N1CCCC(c2ccccc2)C1 (configuration not stated)	UCH37 inh 26.4
O=C(COC(=O)CNC(=O)C1CCCCC1)Nc1ccc(Cl)cn1	CTSL1 counter 29
COC(=O)NN=C(C)c1cccc(C(F)(F)F)c1	none (no result: PP5 primary, Apaf-1 inh, PAD4 FP inh, CTSL1 counter, GSTO1 counter)
O=C(COC(=O)c1ccccn1)Nc1ccc2c(c1)OCCO2	none (no result: PP5 primary, CTSL1 counter, GSTO1 counter)
